Activity calls are given as the source filed them. The calls are words filed in the database; no cut-off is given here. Residues, ends and D or L forms follow the SMILES beside them. *: point of attachment. Adamantane1carbonyl = O=C(C12CC3CC(CC(C3)C1)C2)*; Cyclohexanecarbonyl = O=C(C1CCCCC1)*; Decanoyl = CCCCCCCCCC(=O)*; Cbz = O=C(OCc1ccccc1)*; NHcHex = C1CCC(N*)CC1; Bz = O=C(c1ccccc1)*; OtBu = CC(C)(C)O*; NEt2 = CCN(CC)*; X3 = OC1CN(*)C1; X1 = C#CCO*

The subject of series [1] is HEK293. Nature of the series: Modulation of recombinant human FGF141b (1 to 252 residues)-recombinant human Nav1.6 C-terminal tail (1763 to 1976 residues) protein-protein interaction expressed in HEK293 cells assessed as relative luminescence value at 50 uM measured at 2 mins interval for 20 mins by split-luciferase complementation assay relative to control. The format is cell-based. Conditions: time min 2-20. The gist of the method: (§1)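 Double-stable HEK293 line expressing CLuc-FGF14 and CD4-Nav1.6-C-tail-NLuc, kept on G418 and puromycin. Cells seeded for 24 h, then given compound for 1 h in serum-free, phenol red-free DMEM/F12 with a final 0.5% DMSO: 50 μM for screening, 0.25–100 μM over eight concentrations for dose-response; n = 4. D-luciferin added and read every 2 min for 20 min at 37 °C. Peak luminescence expressed as percent of per-plate DMSO mean (n = 32). IC50 from four-parameter nonlinear fit. At least 3 experiments.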

Series [2] is described as follows: Modulation of recombinant human FGF141b (1 to 252 residues)-recombinant human Nav1.6 C-terminal tail (1763 to 1976 residues) protein-protein interaction expressed in HEK293 cells measured at 2 mins interval for 20 mins by split-luciferase complementation assay. Format: cell-based. The gist of the method: as §1
In series [3] the test system is HEK293. Nature of the series: Inhibition of full-length Photinus pyralis luciferase transfected in HEK293 cells at 25 uM incubated for 1 hrs by split-luciferase complementation assay. The format is cell-based. Summed up: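 HEK293 cells transfected with full-length Photinus pyralis luciferase, then treated 1 h with 25 μM compound (n = 4) or 0.5% DMSO (n = 32). Luminescence read after D-luciferin addition, as in the LCA, normalized to per-plate DMSO controls. One-way ANOVA with Dunnett's test.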

The test system of series [4] is HEK293. Nature of the series: Cytotoxicity against HEK293 cells assessed as reduction in cell viability measured after 18 hrs by celltiter-blue assay. Conditions: human, hek293, 18 h. For orientation: Resazurin is reduced to fluorescent resorufin, in cell work by metabolically active cells.
The test system of series [5] is HEK293. The series is described as follows: Modulation of recombinant human FGF141b (1 to 252 residues)-recombinant human Nav1.6 C-terminal tail (1763 to 1976 residues) protein-protein interaction expressed in HEK293 cells measured at 2 mins interval for 20 mins by split-luciferase complementation assay relative to control. Format: cell-based. To be noted: filed as modulator, time min 2-20. The gist of the method:
as §1

In series [6] the target is T1, Sodium channel protein type 8 subunit alpha (Homo sapiens, UniProt Q9UQD0). The series is described as follows: Binding affinity to human recombinant Nav1.6 C-terminal domain expressed in Escherichia coli BL21 assessed as assessed as induction of protein denaturation by measuring change in melting temperature at 10 uM by fluorescent dye based thermal shift assay. Conditions: filed as modulator, dose 50.0 µM.
Target sequence in this assay (Q9UQD0 whole entry, looked up, the tested form may be a part): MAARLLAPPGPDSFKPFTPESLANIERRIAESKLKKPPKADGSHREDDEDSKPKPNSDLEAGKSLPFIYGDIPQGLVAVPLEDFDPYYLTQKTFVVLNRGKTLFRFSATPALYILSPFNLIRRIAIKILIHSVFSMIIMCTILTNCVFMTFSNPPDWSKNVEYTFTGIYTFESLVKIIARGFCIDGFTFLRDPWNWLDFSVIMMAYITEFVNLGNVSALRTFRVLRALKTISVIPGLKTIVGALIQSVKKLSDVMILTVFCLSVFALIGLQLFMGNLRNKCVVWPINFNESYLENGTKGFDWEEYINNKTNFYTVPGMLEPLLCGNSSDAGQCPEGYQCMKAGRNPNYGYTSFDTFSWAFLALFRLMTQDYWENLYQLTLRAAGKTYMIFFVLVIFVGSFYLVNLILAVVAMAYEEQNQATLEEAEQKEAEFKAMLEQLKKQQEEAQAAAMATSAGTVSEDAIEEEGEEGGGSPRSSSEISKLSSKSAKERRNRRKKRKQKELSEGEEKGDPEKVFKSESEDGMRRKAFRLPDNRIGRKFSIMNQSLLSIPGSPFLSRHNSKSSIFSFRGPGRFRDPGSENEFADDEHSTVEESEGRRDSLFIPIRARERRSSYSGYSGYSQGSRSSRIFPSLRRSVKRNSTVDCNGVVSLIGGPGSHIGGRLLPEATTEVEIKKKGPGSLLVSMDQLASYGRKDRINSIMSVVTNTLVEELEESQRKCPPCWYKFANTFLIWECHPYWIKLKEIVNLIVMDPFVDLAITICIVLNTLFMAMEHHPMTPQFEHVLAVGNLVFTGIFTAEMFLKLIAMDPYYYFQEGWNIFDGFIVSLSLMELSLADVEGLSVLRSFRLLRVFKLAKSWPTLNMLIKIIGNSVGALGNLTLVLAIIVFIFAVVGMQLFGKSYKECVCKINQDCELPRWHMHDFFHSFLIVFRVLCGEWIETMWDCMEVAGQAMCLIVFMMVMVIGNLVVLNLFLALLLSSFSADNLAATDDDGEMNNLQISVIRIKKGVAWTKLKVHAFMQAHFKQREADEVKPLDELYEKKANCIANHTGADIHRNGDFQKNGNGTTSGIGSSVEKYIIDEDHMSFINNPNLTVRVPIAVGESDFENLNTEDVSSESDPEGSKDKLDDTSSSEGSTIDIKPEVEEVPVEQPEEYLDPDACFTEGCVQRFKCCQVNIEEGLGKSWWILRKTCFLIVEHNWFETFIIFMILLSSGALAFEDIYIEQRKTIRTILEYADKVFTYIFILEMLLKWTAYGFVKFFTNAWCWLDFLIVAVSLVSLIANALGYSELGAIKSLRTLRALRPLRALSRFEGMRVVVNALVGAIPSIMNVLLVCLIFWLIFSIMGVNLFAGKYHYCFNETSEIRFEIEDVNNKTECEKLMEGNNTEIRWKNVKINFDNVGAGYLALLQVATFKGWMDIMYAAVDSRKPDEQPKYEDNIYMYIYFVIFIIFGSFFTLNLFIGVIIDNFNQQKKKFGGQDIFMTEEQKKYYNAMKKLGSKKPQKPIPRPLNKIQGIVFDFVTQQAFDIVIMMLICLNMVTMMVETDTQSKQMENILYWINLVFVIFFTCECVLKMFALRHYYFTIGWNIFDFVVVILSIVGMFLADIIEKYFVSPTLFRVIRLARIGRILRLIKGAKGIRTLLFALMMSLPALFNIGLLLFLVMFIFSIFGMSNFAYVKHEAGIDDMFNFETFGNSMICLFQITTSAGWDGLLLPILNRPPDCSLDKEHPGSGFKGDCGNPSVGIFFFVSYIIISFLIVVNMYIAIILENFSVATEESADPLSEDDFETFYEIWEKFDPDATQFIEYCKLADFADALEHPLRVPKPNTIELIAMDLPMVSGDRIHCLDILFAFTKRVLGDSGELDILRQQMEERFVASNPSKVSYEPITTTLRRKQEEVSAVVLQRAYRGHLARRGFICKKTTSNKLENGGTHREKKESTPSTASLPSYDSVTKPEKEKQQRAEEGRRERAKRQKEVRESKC

Series [7] deals with T2, Fibroblast growth factor 14 (Homo sapiens) (UniProt Q92915).
T2 sequence (whole entry): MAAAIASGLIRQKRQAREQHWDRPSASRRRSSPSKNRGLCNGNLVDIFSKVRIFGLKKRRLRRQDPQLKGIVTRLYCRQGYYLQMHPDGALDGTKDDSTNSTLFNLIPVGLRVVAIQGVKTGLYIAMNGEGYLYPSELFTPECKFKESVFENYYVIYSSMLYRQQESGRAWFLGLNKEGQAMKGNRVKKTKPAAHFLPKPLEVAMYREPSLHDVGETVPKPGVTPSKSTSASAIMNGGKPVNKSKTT
Nature of the series: Binding affinity to human recombinant FGF14 expressed in Escherichia coli BL21 assessed as assessed as induction of protein denaturation by measuring change in melting temperature at 50 uM by fluorescent dye based thermal shift assay. To be noted: filed as modulator.

The target in series [8] is T2, Fibroblast growth factor 14 (Homo sapiens). Nature of the series: Binding affinity to human recombinant FGF14 expressed in Escherichia coli BL21 assessed as association rate constant by SPR analysis. To be noted: filed as modulator. The gist of the method: (§2)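 Biacore T100 runs with FGF14 (17,896 RU) or Nav1.6 C-tail (6,800 RU) amine-coupled on CM5 at pH 5.5. Compounds at 0.195–200 μM in PBS, 0.005% Tween-20, 2% DMSO; 50 μL/min at 25 °C. 120 s association, 150 s dissociation, DMSO calibration, blank subtraction. Rates from a Langmuir 1:1 fit; KD averages the kinetic and steady-state values. At least duplicate experiments.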
Background: SPR reads the build-up and loss of mass on a sensor chip optically.

Series [9] has as its target T3, Fibroblast growth factor 14 (Homo sapiens, UniProt Q92915).
T3 sequence (Q92915 whole entry): T2 sequence (whole entry)
Nature of the series: Binding affinity to human recombinant FGF14 expressed in Escherichia coli BL21 assessed as dissociation constant by SPR analysis. The gist of the method:
as §2

Series [10] addresses T1, Sodium channel protein type 8 subunit alpha. Nature of the series: Binding affinity to human recombinant Nav1.6 C-terminal domain expressed in Escherichia coli BL21 assessed as association rate constant by SPR analysis. Conditions: filed as modulator. Summed up:
as §2
Target sequence in this assay (Q9UQD0 whole entry, looked up, the tested form may be a part): as the sequence (Q9UQD0 whole entry, looked up, the tested form may be a part) above

The target is the same in series [11]. Nature of the series: Binding affinity to human recombinant Nav1.6 C-terminal domain expressed in Escherichia coli BL21 assessed as dissociation constant by SPR analysis. Summed up:
as §2
Target sequence in this assay (Q9UQD0 whole entry, the tested form may be a part): as the sequence (Q9UQD0 whole entry, looked up, the tested form may be a part) above

For series [12] the target is unchanged. Nature of the series: Binding affinity to human recombinant Nav1.6 C-terminal domain expressed in Escherichia coli BL21 assessed as dissociation rate constant by SPR analysis. To be noted: filed as modulator. Summed up:
as §2
Target sequence in this assay (Q9UQD0 whole entry, looked up, the tested form may be a part): as the sequence (Q9UQD0 whole entry, looked up, the tested form may be a part) above

Regarding `CC(C)C[C@H](NC(=O)[C@@H]1CCCN1C(=O)OCc1ccccc1)C(=O)N[C@@H](CCC(=O)OC(C)(C)C)C(=O)N[C@H](C(N)=O)C(C)C` (Cbz-PLE(OtBu)V-NH2), the Activity with HEK293 [1] was found to be 112%.
As for `CC(=O)N1CCC[C@H]1C(=O)N[C@@H](CC(C)C)C(=O)N[C@@H](CCC(=O)O)C(=O)N[C@H](C(N)=O)C(C)C` (Ac-PLEV-NH2), in the series on HEK293 [1], the Activity turned out to be 79.4%.
On the same count and under the same terms, under `CC(C)C[C@H](NC(=O)[C@@H]1CCCN1C(=O)OCc1ccccc1)C(=O)N[C@@H](CCC(=O)OC(C)(C)C)C(=O)N[C@H](C(=O)N1CC(O)C1)C(C)C` (Cbz-PLE(OtBu)V-X3) stands 112%; under `CC(C)C[C@H](NC(=O)[C@@H]1CCCN1C(=O)OCc1ccccc1)C(=O)N[C@@H](CCC(=O)OC(C)(C)C)C(=O)N[C@H](C(=O)NC1CCCCC1)C(C)C` (Cbz-PLE(OtBu)V-NHcHex), 117%; under `COC(=O)[C@@H](NC(=O)[C@H](CCC(=O)OC(C)(C)C)NC(=O)[C@H](CC(C)C)NC(=O)[C@@H]1CCCN1C(C)=O)C(C)C` (Ac-PLE(OtBu)V-OMe), 95%.
Take `CNC(=O)[C@@H](NC(=O)[C@H](CCC(=O)OC(C)(C)C)NC(=O)[C@H](CC(C)C)NC(=O)[C@@H]1CCCN1C(=O)OCc1ccccc1)C(C)C` (Cbz-PLE(OtBu)V-NHMe): the Activity with HEK293 [1] was 103%.
In the case of `CCCCCCCCCC(=O)N1CCC[C@H]1C(=O)N[C@@H](CC(C)C)C(=O)N[C@@H](CCC(=O)OC(C)(C)C)C(=O)N[C@H](C(N)=O)C(C)C` (Decanoyl-PLE(OtBu)V-NH2), in the series with HEK293 [1], the Activity is 114%.
Usually IC50 stands for the concentration needed to halve the response being measured. For `CC(C)C[C@H](NC(=O)[C@@H]1CCCN1C(=O)C12CC3CC(CC(C3)C1)C2)C(=O)N[C@@H](CCC(=O)OC(C)(C)C)C(=O)N[C@H](C(N)=O)C(C)C` (Adamantane1carbonyl-PLE(OtBu)V-NH2), the concentration for half-maximal inhibition (IC50) in series [2] came out at 49 µM. For the same compound, in the series on HEK293 [3], the inhibition entry is “inactive”. For the same compound, the Activity was 68.7% with HEK293 [1] and “Non-Toxic” with HEK293 [4]. In the series on HEK293 [5], the Efficacy stood at 82.1%.
On to `CC(C)C[C@H](NC(=O)[C@@H]1CCCN1C(=O)c1ccccc1)C(=O)N[C@@H](CCC(=O)OC(C)(C)C)C(=O)N[C@H](C(N)=O)C(C)C` (Bz-PLE(OtBu)V-NH2), for which the Activity with HEK293 [1] was 105%.
On to `CC(C)C[C@H](NC(=O)[C@@H]1CCCN1C(=O)C1CCCCC1)C(=O)N[C@@H](CCC(=O)OC(C)(C)C)C(=O)N[C@H](C(N)=O)C(C)C` (Cyclohexanecarbonyl-PLE(OtBu)V-NH2), for which the Activity in the series on HEK293 [1] is 104%.
`CCN(CC)C(=O)[C@@H](NC(=O)[C@H](CCC(=O)OC(C)(C)C)NC(=O)[C@H](CC(C)C)NC(=O)[C@@H]1CCCN1C(=O)OCc1ccccc1)C(C)C` (Cbz-PLE(OtBu)V-NEt2): in the series on HEK293 [1], the Activity is 92.3%.
As for `CC(C)C[C@H](NC(=O)[C@@H]1CCCN1)C(=O)N[C@@H](CCC(=O)OC(C)(C)C)C(=O)N[C@H](C(N)=O)C(C)C` (H-PLE(OtBu)V-NH2), in the series on HEK293 [1], the Activity came to 114%.
In general, ΔTm refers to the shift of the melting midpoint relative to a reference. One may read the Kd as the equilibrium constant for the complex coming apart. Regarding `C#CCOC(=O)[C@@H](NC(=O)[C@H](CCC(=O)OC(C)(C)C)NC(=O)[C@H](CC(C)C)NC(=O)[C@@H]1CCCN1C(=O)C12CC3CC(CC(C3)C1)C2)C(C)C` (Adamantane1carbonyl-PLE(OtBu)V-X1), the half-inhibitory concentration (IC50) in series [2] stood at 13.8 µM. Further, the shift in melting temperature (ΔTm) was -0.15 °C in series [6] and -1.85 °C in series [7]. Further, the K in series [8] was 2.58 10^4/M/s; in [10] it was 1.26 10^5/M/s; in series [12], 1.45 10^-3/s. In addition, the Kd in [9] was 14.7 µM; in [11], over 200 µM. For the same compound, the inhibition entry in the series on HEK293 [3] was “inactive”. The Activity in the series on HEK293 [1] (filed as modulator) was 5.1%; in the series on HEK293 [4], “Non-Toxic”. Further, in the series on HEK293 [5], the Efficacy worked out at 96.6%.

(Values after ChEMBL document CHEMBL4699573, “Design, Synthesis, and Pharmacological Evaluation of Analogues Derived from the PLEV Tetrapeptide as Protein-Protein Interaction Modulators of Voltage-Gated Sodium Channel 1.6” (J Med Chem, 2020).)
